# Assay results of several laboratories.
# Protocols differ between the studies behind these lines.
# Organism: Plasmodium falciparum
# Read-out: parasite growth
Structure (SMILES),method,strain,concentration,time,setting,endpoint,value
COc1cc(/C=C/C(=O)C(=Cc2ccc([N+](=O)[O-])cc2)C(=O)/C=C/c2ccc(O)c(OC)c2)ccc1O,,3D7,,,blood stage,EC50,2770 nM
CO[C@H]1/C=C/O[C@@]2(C)Oc3c(C)c(O)c4c(O)c(c(/C=N/N5CCN(C6CCCC6)CC5)c(O)c4c3C2=O)NC(=O)/C(C)=C\C=C\[C@H](C)[C@H](O)[C@@H](C)[C@@H](O)[C@@H](C)[C@H](OC(C)=O)[C@@H]1C,,NF54,,,blood stage,IC50,240 nM
Cc1nnc(-c2ccc3ccn(CC(=O)Nc4ccccn4)c3c2)o1,,3D7,,72 h,blood stage,EC50,4250 to 4780 nM
COC1=C(OC)/C(=C/c2[nH]c(Cc3ccc(OC(F)(F)F)cc3)cc2Cc2ccc(OC(F)(F)F)cc2)N=C1c1ccc[nH]1,SYBR Green,D6,,72 h,blood stage,IC50,85.9 nM
COc1cc(/C=C/C(=O)C(=Cc2ccccc2)C(=O)/C=C/c2ccc(O)c(OC)c2)ccc1O,,3D7,,,blood stage,EC50,3790 nM
CCc1nnc(-c2ccc3ccn(CC(=O)Nc4cc(OC)c(OC)c(OC)c4)c3c2)o1,,DD2,,72 h,blood stage,EC50,194 nM
CC1=C(C)/C(=C/c2[nH]c(Cc3ccc(Cl)cc3)cc2Cc2ccc(Cl)cc2)N=C1c1ccc[nH]1,SYBR Green,D6,,72 h,blood stage,IC50,> 2500 nM
COc1cc(/C=C2\CC/C(=C\c3ccc(O)c(OC)c3)C2=O)ccc1O,,3D7,,,blood stage,EC50,250 nM
Cc1ccc(N(C)c2ccc(NC(=O)CN(C)c3ccccc3N3CCCC3=O)cn2)cc1,,3D7,,72 h,blood stage,EC50,13 nM
CCC1=C(CC)/C(=C/c2[nH]c(Cc3ccc(OC(F)(F)F)cc3)cc2Cc2ccc(OC(F)(F)F)cc2)N=C1c1ccc[nH]1,SYBR Green,D6,,72 h,blood stage,IC50,2040 nM
COc1ccnn1-c1ccccc1NCC(=O)Nc1ccc(Oc2ccc(C)cc2)cc1,,3D7,,72 h,blood stage,EC50,> 10000 nM
CCN(CC)CCCC(C)Nc1ccnc2cc(Cl)ccc12 (stereo not drawn),,3D7,,,blood stage,EC50,8 nM
Cc1ccc(N(c2ccc(NC(=O)CN(C)c3ccccc3N3CCCC3=O)cc2)C(C)C)cc1,,3D7,,72 h,blood stage,EC50,5 nM
COc1cc(/C=C/c2cc(/C=C/c3ccc(O)c(OC)c3)n(-c3ccc(Cl)cc3Cl)n2)ccc1O,,3D7,,,blood stage,EC50,3290 nM
COc1cc(NC(C)CCCN)c2ncccc2c1 (stereo not drawn),,,100 µM,,gametocyte,inhibition,100%
CCCN(c1ccc(C)cc1)c1ccc(NC(=O)CN(C)c2ccccc2N2CCCC2=O)cc1,,3D7,,72 h,blood stage,EC50,10 nM
Cc1[nH]c(/C=C2\N=C(c3ccc[nH]3)C3=C2OCCO3)cc1Cc1ccc(Cl)cc1,SYBR Green,D6,,72 h,blood stage,IC50,14.3 nM
CCN(CC)CCOc1ccc2c(c1)C(=O)c1cc(OCCN(CC)CC)ccc1-2,,NF54,,,blood stage,IC50,647 nM
COC1=CC(c2ccc[nH]2)=N/C1=C\c1cc(Cc2ccc(OC)cc2)c(-c2ccc(OC)cc2)[nH]1,SYBR Green,D6,,72 h,blood stage,IC50,89 nM
Cc1ccc(Oc2ccc(NC(=O)C(C)(C)Nc3ccccc3N3CCCC3=O)cc2)cc1,,3D7,,72 h,blood stage,EC50,> 10000 nM
C[C@H]1Cc2c([nH]c3cc(Cl)c(F)cc23)[C@@]2(N1)C(=O)Nc1ccc(Cl)cc12,,3D7,,72 h,blood stage,EC50,0.7 nM
COC1=CC(c2ccc[nH]2)=N/C1=C\c1[nH]c(-c2ccc(OC)cc2)cc1-c1ccc(OC)cc1,SYBR Green,D6,,72 h,blood stage,IC50,31.2 nM
CC(C(=O)Nc1ccccc1Cl)n1ccc2ccc(-c3cnn(C)c3)cc21 (stereo not drawn),,3D7,,72 h,blood stage,EC50,1120 nM
COC1=CC(c2ccc[nH]2)=N/C1=C\c1[nH]c(C(=O)O)cc1Cc1ccc(Cl)cc1,SYBR Green,D6,,72 h,blood stage,IC50,> 2500 nM
CCN(c1ccc(C)cc1)c1ccc(NC(=O)CN(C)c2ccccc2N2CCCC2=O)cc1,,3D7,,72 h,blood stage,EC50,19 nM
COC1=CC(c2ccc[nH]2)=N/C1=C\c1[nH]c(C)cc1Cc1ccc(OC(F)(F)F)cc1,SYBR Green,D6,,72 h,blood stage,IC50,2.48 nM
CC(=O)[C@@]1(O)[C@H](O)C[C@H]2[C@@H]3CCC4=CC(=O)CC[C@]4(C)[C@H]3CC[C@@]21C,SYBR Green,3D7,,,blood stage,IC50,142 nM
Cc1ccc(Oc2ccc(NC(=O)COc3ccccc3N3CCCC3=O)cc2)cc1,,3D7,,72 h,blood stage,EC50,1570 nM
CO[C@H]1C[C@H](O[C@@H]2/C(C)=C/C[C@@H]3C[C@@H](C[C@]4(CC[C@H](C)[C@@H](C5CCCCC5)O4)O3)OC(=O)[C@@H]3C=C(C)/C(=N/O)[C@H]4OC/C(=C\C=C\[C@@H]2C)[C@]43O)O[C@@H](C)[C@@H]1O,,NF54,,,blood stage,IC50,698 nM
CC(C)N(c1ccc(NC(=O)CN(C)c2ccccc2N2CCCC2=O)cc1)c1ccc(Cl)c(F)c1,,3D7,,72 h,blood stage,EC50,39 nM
